In ChEMBL document CHEMBL2176986, “Selective and potent urea inhibitors of cryptosporidium parvum inosine 5'-monophosphate dehydrogenase” (J Med Chem, 2012):

What was measured:
[1] = molecular target: Inosine-5'-monophosphate dehydrogenase 2 (Homo sapiens, UniProt P12268); experiment: Inhibition of human IMPDH 2
[2] = molecular target: T1, Inosine-5'-monophosphate dehydrogenase (Cryptosporidium parvum, UniProt Q8T6T2); experiment: Inhibition of Cryptosporidium parvum recombinant IMPDH expressed in Escherichia coli assessed as production of NADH incubated for 5 mins by fluorescence based assay
T1 sequence (Q8T6T2 whole entry): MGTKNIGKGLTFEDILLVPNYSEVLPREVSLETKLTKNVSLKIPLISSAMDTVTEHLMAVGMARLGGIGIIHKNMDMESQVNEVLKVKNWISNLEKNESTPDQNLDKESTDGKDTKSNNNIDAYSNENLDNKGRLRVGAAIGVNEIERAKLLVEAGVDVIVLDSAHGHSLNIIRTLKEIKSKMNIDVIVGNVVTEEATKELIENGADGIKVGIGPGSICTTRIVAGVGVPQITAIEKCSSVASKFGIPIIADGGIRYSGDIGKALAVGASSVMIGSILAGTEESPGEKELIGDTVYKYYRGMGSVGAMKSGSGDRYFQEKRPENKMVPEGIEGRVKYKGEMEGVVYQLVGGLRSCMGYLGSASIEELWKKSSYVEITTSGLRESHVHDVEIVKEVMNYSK
How it was run: (§1)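 Recombinant CpIMPDH purified from E. coli, 10 nM, preincubated with inhibitor 5 min at room temperature before substrates added. NADH formation followed by fluorescence. Line 3 also includes 0.05% fatty-acid-free BSA.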

[3] = molecular target: T1, Inosine-5'-monophosphate dehydrogenase; experiment: Inhibition of Cryptosporidium parvum recombinant IMPDH expressed in Escherichia coli assessed as production of NADH in presence of 0.05% fatty acid free BSA incubated for 5 mins by fluorescence based assay; how it was run: as §1
Toxoplasma gondii [4] = experiment: Antiparasitic activity against Toxoplasma gondii expressing Cryptosporidium parvum IMPDH and co-expressing yellow fluorescent protein infected to human TERT immobilized human foreskin fibroblasts assessed as parasite growth inhibition for 6 to 7 days by fluorescence based assay; assay type: functional, organism-based
How it was run: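 Parasite lines carrying yellow fluorescent protein were grown on hTERT-immortalized human foreskin fibroblasts. One line depends on C. parvum IMPDH (Toxo/CpIMPDH). The other is wild-type strain RH, which has its own eukaryotic IMPDH. Fluorescence (Ex 485, Em 530) was read daily for 6-7 days. Growth inhibition was taken on a day within exponential growth.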

Toxoplasma gondii [5] = experiment: Toxicity against wild type Toxoplasma gondii expressing yellow fluorescent protein infected in human TERT immobilized human foreskin fibroblasts assessed as parasite growth inhibition for 6 to 7 days by fluorescence based assay; assay type: organism-based
How it was run: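 Parasite lines carrying yellow fluorescent protein were grown on hTERT-immortalized human foreskin fibroblasts. One line depends on C. parvum IMPDH (Toxo/CpIMPDH). The other is wild-type strain RH, which has its own eukaryotic IMPDH. Growth inhibition was taken on a day within exponential growth.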

Toxoplasma gondii [6] = experiment: Selectivity ratio of EC50 of wild type Toxoplasma gondii to EC50 of Toxoplasma gondii expressing Cryptosporidium parvum IMPDH
How it was run: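 Selectivity is the EC50 against wild-type RH T. gondii divided by the EC50 against the CpIMPDH-dependent strain. Both were measured by daily YFP fluorescence of parasites on hTERT human foreskin fibroblasts over 6-7 days, with inhibition taken in exponential growth.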

Liver = experiment: Half life in mouse liver microsomes; assay type: ADME, Microsome

| SMILES | IC50 [1] [µM] | IC50 [2] [nM] | IC50 [3] [nM] | EC50 (Toxoplasma gondii [4]) [nM] | EC50 (Toxoplasma gondii [5]) [µM] | Ratio EC50 (Toxoplasma gondii [6]) | t1/2 (Liver) [min] |
| --- | --- | --- | --- | --- | --- | --- | --- |
| C=C(C)c1cccc(C(C)(C)NC(=O)Nc2ccccc2Cl)c1 | ≥ 5 | > 5000 |  |  |  |  |  |
| CC(C)(NC(=O)Nc1ccc2[nH]c(=O)[nH]c2c1)c1ccccc1 |  | > 5000 |  |  |  |  |  |
| CC(C)(NC(=O)Nc1ccc(Cl)c(C(N)=O)c1)c1cccc(-c2ccccc2)c1 |  | 4 | 14 | 210 | 6 |  |  |
| CC(=O)c1cccc(C(C)(C)OC(=O)Nc2ccc(Cl)cc2)c1 |  | 90 | 120 |  |  |  |  |
| CC(=O)c1cccc(CNC(=O)Nc2ccc(Cl)cc2)c1 |  | 5000 |  | 11000 | 7 | 0.6 |  |
| C=C(C)c1cccc(C(C)(C)NC(=O)Nc2cccc3ccccc23)c1 | ≥ 5 | > 5000 |  |  |  |  |  |
| CO/N=C(\C)c1cccc(C(C)(C)NC(=O)Nc2ccc3ccccc3c2)c1 |  | 1.6 | 13 | 13 |  |  |  |
| C=C(C)c1cccc(C(C)(C)NC(=O)N(C)c2ccc(Cl)cc2)c1 |  | 900 | 5000 |  |  |  |  |
| C=C(C)c1cccc(C(C)(C)NC(=O)Nc2ccc(C(C)(C)C)cc2)c1 | ≥ 5 | > 5000 |  | 7200 | 20 | 3 |  |
| CC(=O)c1cccc(C(C)(C)NC(=O)Nc2ccc(Cl)cc2)c1 |  | 39 | 64 |  |  |  |  |
| C=C(C)c1cccc(C(C)(C)NC(=O)Nc2ccc(Cl)c(C(=O)NC)c2)c1 | ≥ 5 | 7 | 14 | 180 | 19 | 100 |  |
| CC(=O)c1cccc(C(C)(C)NC(=O)Nc2ccc(Cl)c(C(F)(F)F)c2)c1 |  | 9 | 20 | 200 | 3.2 | 16 |  |
| C=C(C)c1cccc(C(C)(C)NC(=O)Nc2ccccc2)c1 | ≥ 5 | 250 | 410 | 770 | 6 | 8 |  |
| C=C(C)c1cccc(C(C)(C)NC(=O)Nc2ccc(Cl)c(C(=O)N(C)C)c2)c1 | ≥ 5 | 8 | 11.7 | 90 | 9 | 100 |  |
| CC(C)(NC(=O)Nc1ccc(Cl)cc1)c1ccc(-c2ccccc2)cc1 |  | > 5000 |  |  |  |  |  |
| C=C(C)c1cccc(C(C)(C)NC(=O)Nc2ccc3c(c2)OCCO3)c1 | ≥ 5 | 7.2 | 110 | 200 | 8 | 50 |  |
| CC(=O)c1cccc(C(C)(C)NC(=O)Cc2ccc(Cl)cc2)c1 |  | > 5000 |  |  |  |  |  |
| C=C(C)c1cccc(C(C)(C)NC(=O)Nc2ccc(OC)cc2)c1 | ≥ 5 | 9 | 21 |  |  |  |  |
| C=C(C)c1cccc(C(C)(C)NC(=O)Nc2cnc3ccccc3c2)c1 | ≥ 5 | 70 | 308 | 1100 | 2 | 2.3 |  |

| SMILES | IC50 [1] [µM] | IC50 [2] [nM] | IC50 [3] [nM] | EC50 (Toxoplasma gondii [4]) [nM] | EC50 (Toxoplasma gondii [5]) [µM] | Ratio EC50 (Toxoplasma gondii [6]) | t1/2 (Liver) [min] |
| --- | --- | --- | --- | --- | --- | --- | --- |
| C/C(=N\O)c1cccc(C(C)(C)NC(=O)Nc2ccc(Cl)c([N+](=O)[O-])c2)c1 |  | 0.66 | 2 | 6 |  |  | 11 |
| C=C(C)c1cccc(C(C)(C)NC(=O)Nc2ccc3[nH]c(=O)[nH]c3c2)c1 | > 5 | 340 |  |  |  |  |  |
| C=C(C)c1cccc(C(C)(C)NC(=O)Nc2ccc(Cl)cc2)c1 | ≥ 5 | 20 | 37 | 180 | > 25 | >140 |  |
| C=C(C)c1cccc(C(C)(C)NC(=O)Nc2ccc(Br)cc2)c1 | ≥ 5 | 10 | 20 | 200 | > 25 | >120 |  |
| C/C(=N\O)c1cccc(C(C)(C)NC(=O)Nc2ccc3ccccc3c2)c1 |  | 1 | 2.3 | 80 | 5 | 63 |  |
| C=C(C)c1cccc(C(C)(C)NC(=O)Nc2ccc(Cl)c(OC)c2)c1 | ≥ 5 | 1.3 | 5 | 18 | 2.3 | 127 |  |
| CC(=O)c1cccc(C(C)NC(=O)Nc2ccc(Cl)cc2)c1 (stereo not drawn) |  | 70 | 110 | 2300 | 8 |  |  |
| C=C(C)c1cccc(C(C)(C)NC(=O)Nc2ccc3ccccc3c2)c1 | ≥ 5 | 2.1 | 40 | 200 | > 25 | >120 |  |
| C=C(C)c1cccc(C(C)(C)NC(=O)Nc2ccc3ccccc3n2)c1 | ≥ 5 | 250 | 1100 | 3400 | 3 | 0.9 |  |
| C=C(C)c1cccc(C(C)(C)NC(=O)Nc2ccc(Cl)c(Cl)c2)c1 | ≥ 5 | 6 | 50 | 220 | 4 | 20 |  |
| C=C(C)c1cccc(C(C)(C)NC(=O)Nc2ccc3ncccc3c2)c1 | ≥ 5 | 1.8 | 4 | 20 | 7.6 |  |  |
| CC(O)c1cccc(C(C)(C)NC(=O)Nc2ccc(Cl)cc2)c1 (stereo not drawn) |  | 80 | 120 | 900 | 19 |  |  |
| CC(C)c1cccc(C(C)(C)NC(=O)Nc2ccc3ccccc3c2)c1 |  | > 5000 |  |  |  |  |  |
| C=C(C)c1cccc(C(C)(C)NC(=O)Nc2cccc(Cl)c2)c1 | ≥ 5 | 70 | 330 | 380 | 0.402 | 1 |  |
| CO/N=C(\C)c1cccc(C(C)(C)NC(=O)Nc2ccc(Cl)c(C(N)=O)c2)c1 |  | 5 | 5 | 200 | > 25 | >120 |  |
| C=C(C)c1cccc(C(C)(C)NC(=O)Nc2ccc(Cl)c(C(F)(F)F)c2)c1 | ≥ 5 | 4 | 20 |  |  |  |  |
| NC(=O)c1cc(NC(=O)NC2(c3cccc(-c4ccccc4)c3)CC2)ccc1Cl |  | 40 | 90 | 600 | 9 | 15 |  |
| CC(=O)c1cccc(C(C)(C)NC(=O)Oc2ccc(Cl)cc2)c1 |  | > 5000 |  |  |  |  |  |
